SIRT5 block: blocks human SIRT5 desuccinylation of peptide. Q9NXA8. Purified SirT5, succinyl-peptide AMC, trypsin-coupled fluorescence. inhibition, % at 15 µM. hit rate 1.1% among 330,000; in the data active = inhibition above about 15%; inconclusive = no clear call, values can overlap the other calls
Target sequence (Q9NXA8 whole entry, looked up): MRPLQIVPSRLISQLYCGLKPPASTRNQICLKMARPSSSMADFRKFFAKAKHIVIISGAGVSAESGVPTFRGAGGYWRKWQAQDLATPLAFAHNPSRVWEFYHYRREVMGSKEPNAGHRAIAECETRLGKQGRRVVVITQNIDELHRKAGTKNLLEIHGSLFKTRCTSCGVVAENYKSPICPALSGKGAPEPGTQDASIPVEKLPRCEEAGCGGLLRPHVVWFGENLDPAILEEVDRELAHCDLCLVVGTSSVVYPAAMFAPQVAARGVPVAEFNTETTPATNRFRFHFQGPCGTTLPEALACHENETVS
S100A4 inh HTS: S100A4-myosin IIA interaction inhibition | AID 652163 | inhibition, % at 10.7 µM | S100A4/TAMRA-MyoIIA peptide fluorescence polarization | hit rate 0.14% among 360,000;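 active = mean inhibition of at least 70% across replicates, with every replicate also reaching that level; inconclusive = mean inhibition reaches 70% but some replicates fall short; inactive = mean inhibition below 70%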
Target sequence (P26447 whole entry, looked up): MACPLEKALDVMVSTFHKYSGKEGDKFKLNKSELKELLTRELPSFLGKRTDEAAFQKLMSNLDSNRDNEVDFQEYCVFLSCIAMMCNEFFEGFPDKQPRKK
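Test system: S100A4 monomer protein. Medium: HEPES buffer with Ca2+, pH 7.2. Reagent: fluorescent myosin IIA peptide, 5 nM. Compound dosing: single-point compound testing. Timing: 5 min between mix addition and reading. Benchmarks: DMSO neutral and TFP positive wells.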
DENV2 CPE: protects cells from dengue virus 2 cytopathic effect; DENV2-infected cells, cytopathic effect rescue, plate reader; CPE inhibition, % at 9.99 µM; hit rate 1.7% among 350,000; AID 651640; in the data active = CPE inhibition above about 20%, passing the limit was not always enough; inconclusive = no clear call, values can overlap the other calls; tested in BHK-21 cells;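 note: 0% = median of neutral control wells and 100% = median of positive control wells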
C2C12 statin: protects C2C12 myotubes from simvastatin toxicity; rescue of ATP level, % at 7.49 µM; hit rate 0.78% among 330,000; ATP luminescence, 48 h; scaled: DMSO 0, geranylgeraniol control 100; AID 602340;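 active = mean ATP rescue above about 67%, or every replicate alone reaching that limit, limit read from the data, passing the limit was not always enough; inconclusive = no clear call, values can overlap the other calls; inactive = mean under the limit and some replicate under it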;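 note: myotubes were challenged with 10 µM simvastatin during compound exposure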
PGC1a acetyl inh: modulators of PGC1a acetylation. U2OS PGC1a acetylation, AlphaScreen anti-acetyl-lysine; with virally co-expressed GCN5 acetyltransferase. inhibition, % at 15.6 µM. hit rate 0.17% among 350,000. AID 651687;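 active = every replicate shows inhibition of at least 40%; inconclusive = mean inhibition at least 40% but some replicate below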;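 note: 0% = neutral control wells and 100% = positive control wells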
An asterisk follows results filed as active; ? = inconclusive; / = not tested or not shown. Shown are actives, neighbours in structure and some others; about 2.9% of the full set was active somewhere.

SMILES | SIRT5 block | S100A4 inh HTS | DENV2 CPE | C2C12 statin | PGC1a acetyl inh
COc1ccc(-c2nnc3ccc(SCC(=O)N4CCCCC4)nn23)cc1OC | 0.6 | 2.5 | 29.5* | / | -7.5
C[C@@H]1CN([C@H](C)CO)C(=O)c2cccc(NC(=O)Nc3ccccc3)c2O[C@H]1CN(C)Cc1ccc(C(=O)O)cc1 | -6.1 | -25.2 | 21.7* | -6.9 | 4.2
CO[C@@H]1CN(C)C(=O)c2cc(NC(=O)Nc3cccc(F)c3)ccc2OC[C@@H](C)N(C(C)=O)C[C@@H]1C | -4.8 | 4.9 | 1.1 | -5.4 | 2.3
Cc1nn2c3ccccc3n(C)c2nc1=O | / | / | / | / | 13.1
COC(=O)c1cn(CC(=O)N2C(C)CCCC2C)c2ccccc12 (centres undefined) | / | / | / | 104.5* | 0.6
C[C@H](CO)N1C[C@H](C)[C@@H](CN(C)Cc2ccc(Oc3ccccc3)cc2)Oc2c(NC(=O)Nc3ccc(C(F)(F)F)cc3)cccc2C1=O | 2.7 | 2.2 | 24.2* | / | -1.3
CC(C)NC(=O)N1[C@H](CN(C)C(=O)c2ccccc2)[C@@H](c2ccccc2)[C@@H]1CO | 18.0* | -3.5 | 5.4 | -9.2 | 0.8
CC(=O)N1[C@@H]2Cn3c(ccc(-c4cccnc4)c3=O)[C@H]1[C@@H](C(=O)N1CCc3ccccc3C1)[C@@H]2CO | -40.1 | 6.0 | 1.1 | 25.0 | /
COc1cccc(C(=O)OCCCN(C)C)c1 | 15.5* | -6.0 | -2.7 | / | /
O=C(C[C@H]1CC[C@@H](NC(=O)Cc2cccnc2)[C@@H](CO)O1)Nc1ccccc1 | -1.6 | 13.0 | 3.0 | / | 9.5
Cc1ccc(-c2cnc3c(c2)C(=O)N([C@H](C)CO)C[C@@H](C)[C@@H](CN(C)C(=O)c2ccccc2)O3)cc1 | -1.1 | 9.8 | 68.4* | -6.5 | 5.4
CC(C)CC#Cc1ccc2c(c1)O[C@H](CN(C)C(=O)c1ccccc1)[C@H](C)CN([C@H](C)CO)S2(=O)=O | 15.2* | 8.9 | -11.2 | / | -40.6
OC[C@H]1[C@@H](c2ccc(-c3cccc(F)c3)cc2)[C@H]2CN(CCC(F)(F)F)CCCCN21 | 24.2* | -18.1 | 13.0 | -29.6 | 0.9
Cc1ccccc1NC(=O)c1ccc(S(=O)(=O)N(C)C)cc1 | / | 2.9 | 50.9* | / | 1.8
C[C@H](CO)N1C[C@H](C)[C@@H](CN(C)CC2CCCCC2)Oc2ccc(NC(=O)CCC(F)(F)F)cc2CC1=O | 9.9 | 10.4 | -8.2 | 24.2 | -2.2
O=C(C[C@H]1CC[C@@H](NC(=O)Nc2ccccc2F)[C@@H](CO)O1)NCc1ccc(-c2ccccc2)cc1 | 3.4 | 3.0 | 30.2* | / | /
CCSc1nnc(NC(=O)c2c(-c3ccccc3Cl)noc2C)s1 | / | / | / | 126.0* | -2.3
CO[C@@H]1CN(C)C(=O)c2ccc(NS(C)(=O)=O)cc2OC[C@H](C)N(C(=O)C2CCC2)C[C@H]1C | -1.2 | -19.6 | 0.1 | -12.8 | /
Cc1noc(C)c1S(=O)(=O)Nc1ccc2c(c1)C(=O)N([C@H](C)CO)C[C@H](C)[C@@H](CN(C)Cc1ccc(Cl)c(Cl)c1)OCCCC[C@@H](C)O2 | 1.9 | -0.7 | -0.5 | -29.2 | 0.0
O=C(c1cccc([N+](=O)[O-])c1)c1ccccn1 | -3.8 | -4.8 | 0.7 | / | /
C[C@@H]1CN([C@H](C)CO)C(=O)c2cc(NC(=O)Nc3ccc(C(F)(F)F)cc3)ccc2O[C@@H](C)CCCCO[C@@H]1CN(C)C(=O)Cc1ccccc1 | -0.3 | 1.4 | 81.9* | -29.6 | /
COc1ccc(C(=O)N2CCN(S(=O)(=O)c3ccc(C)cc3C)CC2)cc1S(=O)(=O)N1CCOCC1 | -0.7 | -0.5 | -4.5 | -4.8 | -3.2
C[C@H](CO)N1C[C@H](C)[C@H](CN(C)C(=O)c2ccccn2)Oc2ncc(-c3ccccc3)cc2C1=O | 1.0 | -15.5 | -1.1 | -8.2 | 5.5
Cc1cc(S(=O)(=O)NCc2ccccc2)ccc1OCC(=O)NCC1CCCO1 (centres undefined) | -9.1 | 0.0 | 1.3 | -1.1 | 0.6
CCc1sc(NC(=O)COC)nc1-c1ccccc1 | / | / | / | 12.2 | -3.6
SMILES | SIRT5 block | S100A4 inh HTS | DENV2 CPE | C2C12 statin | PGC1a acetyl inh
CC(C)(C)NC(=O)Cn1nc(C(F)(F)F)c2c1CCCC2 | 0.3 | -1.0 | -5.4 | / | 0.5
COc1ccc(NC(=O)Nc2ccc3c(c2)C(=O)N([C@@H](C)CO)C[C@@H](C)[C@@H](CN(C)S(=O)(=O)c2ccc(F)cc2)OCCCC[C@@H](C)O3)cc1 | 8.0 | 3.9 | 30.0* | / | 4.2
CC(C)CNC(=O)C1Nc2ccccc2C2C=CCC12 (centres undefined) | / | 1.2 | 63.2* | -3.2 | 3.6
Cc1cc2nc(NCCCO)n(CC(=O)c3cc(C(C)(C)C)c(O)c(C(C)(C)C)c3)c2cc1C | / | 1.3 | 32.3* | -15.1 | -0.9
CN(C)C(=O)c1cccc(-c2cccc(-c3nc(C(=O)NCc4ccccc4)cc4c3[C@@H](CCO)N([S@](=O)C(C)(C)C)C4)c2)c1 | -0.4 | -3.6 | -1.3 | -1.8 | -7.2
COc1ccc(S(=O)(=O)N(C)C[C@@H]2Oc3ccc(NS(=O)(=O)c4ccccc4)cc3C(=O)N([C@@H](C)CO)C[C@H]2C)cc1 | / | / | -4.5 | -4.6 | 5.9
CN1C(=O)c2cc(NC(=O)NC3CCCC3)ccc2OC[C@@H]2O[C@@H](CC(=O)NC3CCC3)CC[C@@H]21 | -7.6 | -5.7 | 6.6 | -0.6 | -4.1
Cc1ccc(-c2ccc([C@H]3[C@H](CO)N4C(=O)CN(C(=O)Nc5ccc(F)cc5)C[C@@H]34)cc2)cc1 | 10.2 | -42.4 | 6.0 | / | -3.4
Cc1ccc(SC(=O)c2c(C)noc2-c2cc(C)on2)cc1 | -3.1 | -9.1 | 41.4* | / | -1.1
CCC(=O)Nc1ccc2c(c1)C(=O)N(C)[C@H]1CC[C@H](CC(=O)NCCOC)O[C@H]1CO2 | -3.7 | 4.8 | -5.0 | -3.5 | 8.7
COC(=O)[C@@]12CCCN1[C@H](c1ccc(-c3ccc(F)cc3)cc1)[C@H]1C(=O)N(C)C(=O)[C@H]12 | -2.8 | -0.6 | 11.6 | -2.0 | /
OC[C@H]1[C@H](c2ccc(-c3cccc(F)c3)cc2)[C@H]2CN(CCC(F)(F)F)CCCCN21 | 1.9 | 10.5 | 12.8 | 0.9 | -5.4
C[C@H](CO)N1C[C@H](C)[C@@H](CN(C)C(=O)NC2CCCCC2)Oc2cc(C#Cc3ccc(F)cc3)ccc2S1(=O)=O | 17.6* | 1.8 | ? | 9.0 | 12.7
CO[C@@H]1CN(C)C(=O)c2cc(NS(C)(=O)=O)ccc2OC[C@H](C)N(S(C)(=O)=O)C[C@H]1C | -1.9 | -5.5 | 2.9 | 10.0 | -2.7
CCN(CC)CCNC(=S)Nc1ccc2nc(N3CCN(CC)CC3)cc(C)c2c1 | -3.1 | -12.4 | 6.1 | -2.9 | -14.2
Cc1ccc(S(=O)(=O)Nc2ccc3c(c2)C(=O)N([C@@H](C)CO)C[C@@H](C)[C@H](CN(C)Cc2ccccc2)OCCCC[C@H](C)O3)cc1 | 17.2* | -7.8 | -6.9 | / | -15.9
CC(=O)Nc1ccc(NC(=O)CSc2ncc(C(=O)Nc3ccc(F)cc3)c(=O)n2C)cc1 | 3.7 | -2.3 | 30.4* | / | /
O=C(Cn1ncc2c3ccccc3n(Cc3ccccc3F)c2c1=O)NCC1CCCO1 (centres undefined) | 0.1 | -2.3 | -1.7 | -3.6 | -6.7
COCCNC(=O)C[C@@H]1C[C@@H]2c3cc(NC(=O)CC4CC4)ccc3O[C@@H]2[C@@H](CO)O1 | -11.7 | -1.0 | 7.4 | -1.8 | 1.6
COc1ccccc1S(=O)(=O)N(C)C[C@H]1Oc2ncc(Br)cc2C(=O)N([C@@H](C)CO)C[C@H]1C | -0.8 | -3.8 | 3.6 | 3.3 | 3.0
CO[C@@H]1CC[C@@H]2CCN(C)C(=O)C[C@H](c3ccccc3)CN(C)C(=O)c3cccc(C#N)c3OC[C@@H]1O2 | 25.4* | 0.1 | 1.3 | -4.3 | /
C[C@@H]1CN([C@H](C)CO)C(=O)c2cccc(NS(=O)(=O)c3ccccc3)c2O[C@H]1CN(C)S(=O)(=O)c1cccs1 | -2.1 | 5.6 | -6.2 | -9.6 | 12.2
CCN1CCN(Cc2ccc(NC(=O)c3ccc(C)c(NC(=O)c4cncc(-c5cccs5)c4)c3)cc2C(F)(F)F)CC1 | / | / | / | / | 68.7*
COc1cccc(-c2ccc3c(c2)[C@@H]2[C@@H](CCN2S(=O)(=O)c2ccccc2C)[C@H](CO)N3C)c1 | 7.5 | 3.9 | 28.5* | -48.3 | -4.6
